Results as given in ChEMBL document CHEMBL3774342, “Indole Based Weapons to Fight Antibiotic Resistance: A Structure-Activity Relationship Study” (J Med Chem, 2016).
Converted amounts (≈) assume the structure as drawn. The source made the active and inactive calls. The calls are words filed in the database; no cut-off is given here.

What was measured:
[1] = molecular target: T1, Quinolone resistance protein NorA (Staphylococcus aureus) (UniProt P0A0J7); experiment: Inhibition of NorA efflux pump in Staphylococcus aureus 1199B assessed as reduction in EtBr efflux at 50 uM incubated for 20 mins measured for 5 mins by real-time fluorometric analysis
T1 sequence (whole entry): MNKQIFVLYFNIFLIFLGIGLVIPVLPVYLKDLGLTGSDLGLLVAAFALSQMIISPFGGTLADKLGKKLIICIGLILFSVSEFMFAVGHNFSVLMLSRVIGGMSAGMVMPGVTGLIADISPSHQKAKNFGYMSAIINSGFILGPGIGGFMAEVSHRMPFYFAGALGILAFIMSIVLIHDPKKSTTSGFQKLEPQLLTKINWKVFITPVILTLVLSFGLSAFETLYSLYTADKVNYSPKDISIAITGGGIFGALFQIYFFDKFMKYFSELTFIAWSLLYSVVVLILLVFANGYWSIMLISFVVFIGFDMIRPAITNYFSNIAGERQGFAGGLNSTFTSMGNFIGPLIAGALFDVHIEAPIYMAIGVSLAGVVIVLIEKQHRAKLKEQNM
Outline: (§1)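 SA-1199B (norA-overexpressing) grown overnight in cation-supplemented Mueller-Hinton broth, diluted 25-fold and grown at 35 °C to OD600 0.7–0.8. Loaded with EtBr 25 µM plus CCCP 100 µM (final), then resuspended in fresh broth. Fluorescence read at ex 485/em 645 nm for 5 min, ± compound. Efflux inhibition in % relative to untreated cells; screened at 50 µM. IC50 from concentration series; triplicate, two technical replicates each.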

[2] = test system: Staphylococcus aureus; experiment: Antimicrobial activity against Staphylococcus aureus 1199B by microdilution method; type: functional
Outline: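 MIC by broth microdilution following CLSI guidelines against S. aureus SA-1199B, a strain that overexpresses norA. Run on compounds giving at least 80% EtBr efflux inhibition and on selected weaker ones.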

[3] = test system: Liver microsome; experiment: Drug metabolism in human liver microsomes assessed as ethyl 2-methyl-5-(2-(piperazin-1-yl)ethoxy)-1H-indole-3-carboxylate formation at 10 uM preincubated for 5 mins followed by NADPH addition measured after 30 mins by HPLC-MS/MS analysis; type: ADME; conditions: 0.5 h
Outline: (§2)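 Human liver microsomes at 0.5 mg protein/ml in 100 mM potassium phosphate pH 7.4. Substrate at 10 µM final, pre-incubated 5 min at 37 °C with shaking, then started with 1 mM NADPH. Quenched at 0 and 30 min with cold acetonitrile containing labetalol internal standard. Spun 12000 g, 5 min, 4 °C; supernatant analysed by UHPLC C18 HPLC-MS/MS.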

[4] = test system: Liver microsome; experiment: Drug metabolism in human liver microsomes assessed as 1-benzyl-2-methyl-5-(2-(piperazin-1-yl)ethoxy)-1H-indole-3-carboxylic acid formation at 10 uM preincubated for 5 mins followed by NADPH addition measured after 30 mins by HPLC-MS/MS analysis; type: ADME; conditions: 0.5 h; outline: as §2
[5] = Metabolic stability in human liver microsomes assessed as compound remaining after at 10 uM preincubated for 5 mins followed by NADPH addition measured after 30 mins by HPLC-MS/MS analysis; type: ADME; conditions: read-out: Stability; outline: as §2
[6] = test system: Staphylococcus aureus; experiment: Inhibition of NorA efflux pump A116E GrlA mutant in Staphylococcus aureus 1199B assessed as potentiation of ciprofloxacin-mediated antibacterial activity at 3.13 ug/ml relative to control
[7] = molecular target: T1, Quinolone resistance protein NorA (Staphylococcus aureus); experiment: Inhibition of NorA efflux pump in Staphylococcus aureus 1199 assessed as potentiation of ciprofloxacin-mediated antibacterial activity
[8] = molecular target: T2, Quinolone resistance protein NorA (Staphylococcus aureus, UniProt P0A0J7); experiment: Inhibition of NorA efflux pump in Staphylococcus aureus 1199B assessed as reduction in EtBr efflux incubated for 20 mins measured for 5 mins by real-time fluorometric analysis; outline: as §1
T2 sequence (P0A0J7 whole entry): T1 sequence (whole entry)

[9] = Solubility of the compound in D2O solution at 25 degC by 1H NMR analysis; type: physicochemical
Outline: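 1H NMR in D2O at 25 °C with TSP internal standard, following a literature procedure.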

[10] = test system: Liver microsome; experiment: Drug metabolism in human liver microsomes assessed as ethyl 2-Methyl-5-(3-(piperidin-1-yl)propoxy)-1H-indole-3-carboxylate formation at 10 uM preincubated for 5 mins followed by NADPH addition measured after 30 mins by HPLC-MS/MS analysis; type: ADME; conditions: 0.5 h; outline: as §2
[11] = test system: Liver microsome; experiment: Drug metabolism in human liver microsomes assessed as 1-Benzyl-2-methyl-5-(3-(piperidin-1-yl)propoxy)-1H-indole-3-carboxylic acid formation at 10 uM preincubated for 5 mins followed by NADPH addition measured after 30 mins by HPLC-MS/MS analysis; type: ADME; conditions: 0.5 h; outline: as §2
[12] = test system: Liver microsome; experiment: Drug metabolism in human liver microsomes assessed as ethyl 5-(3-aminopropoxy)-2-methyl-1H-indole-3-carboxylate formation at 10 uM preincubated for 5 mins followed by NADPH addition measured after 30 mins by HPLC-MS/MS analysis; type: ADME; conditions: 0.5 h; outline: as §2
[13] = test system: Liver microsome; experiment: Drug metabolism in human liver microsomes assessed as 5-(3-aminopropoxy)-1-benzyl-2-methyl-1H-indole-3-carboxylic acid formation at 10 uM preincubated for 5 mins followed by NADPH addition measured after 30 mins by HPLC-MS/MS analysis; type: ADME; conditions: 0.5 h; outline: as §2
[14] = test system: Liver microsome; experiment: Drug metabolism in human liver microsomes assessed as N-dealkylated M-68 formation at 10 uM preincubated for 5 mins followed by NADPH addition measured after 30 mins by HPLC-MS/MS analysis; type: ADME; conditions: 0.5 h; outline: as §2
[15] = test system: Liver microsome; experiment: Drug metabolism in human liver microsomes assessed as N-dealkylated M-90 formation at 10 uM preincubated for 5 mins followed by NADPH addition measured after 30 mins by HPLC-MS/MS analysis; type: ADME; conditions: 0.5 h; outline: as §2
[16] = test system: Liver microsome; experiment: Drug metabolism in human liver microsomes assessed as ethyl 1-(2-hydroxybenzyl)-2-methyl-5-(3-(piperidin-1-yl)propoxy)-1H-indole-3-carboxylate formation at 10 uM preincubated for 5 mins followed by NADPH addition measured after 30 mins by HPLC-MS/MS analysis; type: ADME; conditions: 0.5 h; outline: as §2
[17] = test system: Liver microsome; experiment: Drug metabolism in human liver microsomes assessed as ethyl 2-methyl-5-(3-(piperazin-1-yl)propoxy)-1H-indole-3-carboxylate formation at 10 uM preincubated for 5 mins followed by NADPH addition measured after 30 mins by HPLC-MS/MS analysis; type: ADME; conditions: 0.5 h; outline: as §2
[18] = test system: Liver microsome; experiment: Drug metabolism in human liver microsomes assessed as 1-benzyl-2-methyl-5-(3-(piperazin-1-yl)propoxy)-1H-indole-3-carboxylic acid formation at 10 uM preincubated for 5 mins followed by NADPH addition measured after 30 mins by HPLC-MS/MS analysis; type: ADME; conditions: 0.5 h; outline: as §2

Structure (SMILES): CCOC(=O)c1c(C)n(Cc2ccccc2)c2ccc(OCCN3CCNCC3)cc12
- inhibition [1]: 99.2%
- MIC [2]: > 100 µg/mL
- Drug metabolism [3]: metabolite_detected
- Drug metabolism [4]: metabolite_detected
- remaining at 0.5 h, 10 µM [5]: 72%
- fold change (FC) [6]: 4
- inhibition [7]: inactive
- IC50 [8]: 15.5 µM
- solubility [9]: 190 µM (≈ 80.1 µg/mL)

Structure (SMILES): CCOC(=O)c1c(C)n(Cc2ccccc2)c2ccc(OCCCN3CCCCC3)cc12
- inhibition [1]: 98.5%
- MIC [2]: > 100 µg/mL
- remaining at 0.5 h, 10 µM [5]: 76%
- IC50 [8]: 6 µM
- Drug metabolism [10]: metabolite_detected
- Drug metabolism [11]: metabolite_detected
- solubility [9]: 23 µM (≈ 10 µg/mL)

Structure (SMILES): CCOC(=O)c1c(C)n(Cc2ccccc2)c2ccc(OCCCN)cc12
- inhibition [1]: 100%
- MIC [2]: > 100 µg/mL
- remaining at 0.5 h, 10 µM [5]: 87%
- fold change (FC) [6]: 4
- inhibition [7]: inactive
- IC50 [8]: 12.5 µM
- Drug metabolism [12]: metabolite_detected
- Drug metabolism [13]: metabolite_detected
- solubility [9]: 17 µM (≈ 6.23 µg/mL)

Structure (SMILES): CCOC(=O)c1c(C)n(Cc2ccccc2)c2ccc(OCC(F)CN3CCCCC3)cc12 (stereo not drawn)
- inhibition [1]: 96.7%
- MIC [2]: > 100 µg/mL
- remaining at 0.5 h, 10 µM [5]: 52%
- IC50 [8]: 5.1 µM
- Drug metabolism [14]: metabolite_detected
- Drug metabolism [15]: metabolite_detected
- solubility [9]: 20 µM (≈ 9.05 µg/mL)

Structure (SMILES): CCOC(=O)c1c(C)n(Cc2ccccc2OC)c2ccc(OCCCN3CCCCC3)cc12
- inhibition [1]: 87.9%
- MIC [2]: > 100 µg/mL
- remaining at 0.5 h, 10 µM [5]: 66%
- IC50 [8]: 5 µM
- Drug metabolism [10]: metabolite_detected
- Drug metabolism [16]: metabolite_detected
- solubility [9]: 25 µM (≈ 11.6 µg/mL)

Structure (SMILES): CCOC(=O)c1c(C)n(Cc2ccccc2)c2ccc(OCCCN3CCNCC3)cc12
- inhibition [1]: 100%
- MIC [2]: 100 µg/mL (≈ 230 µM)
- remaining at 0.5 h, 10 µM [5]: 82%
- fold change (FC) [6]: 4
- inhibition [7]: inactive
- IC50 [8]: 12.5 µM
- Drug metabolism [17]: metabolite_detected
- Drug metabolism [18]: metabolite_detected
- solubility [9]: 20 µM (≈ 8.71 µg/mL)
